Results published in publication PMC2233868 (The Journal of General Physiology, 2002).
Values joined by “and” are separate entries in the source; they are usually repeats but may differ in a detail not shown here. Equal values may be shown once. “Also recorded” adds a separate entry of the source. Read-outs that look alike come from different tables or passages of the source.

What was measured:
[1] = test system: volume-regulated anion channels (VRAC); assay: Whole cell membrane current; conditions: for membrane leakiness: extracellular ATP 10 mM or higher, high concentrations of ADP; for r = k12(0)/k10(0) / δ, electrical distance of binding site inside the channel: pooled cells; for voltage dependence of VRAC block / effect on outward component of VRAC current: total nucleotide concentration 1 mM; for effect on outward component of VRAC current: HTS 17%
[2] = test system: bovine aortic endothelial cells (BAEC); assay type: cell-based
[3] = test system: bovine aortic endothelial cells (BAEC); assay: HTS-induced Ca2+ oscillations, fura-2 fluorescence; assay type: cell-based; conditions: HTS 40%; glibenclamide 100 μM
[4] = test system: bovine aortic endothelial cells (BAEC); assay: HTS-induced NO production, DAF-2 fluorescence; assay type: cell-based
Outline: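 NO was imaged with DAF-2 in first-subculture bovine aortic endothelial cells bathed in modified Krebs solution (1.5 mM Ca2+, pH 7.3), made hypotonic with distilled water. Fluorescence in each experiment was normalized to a reference image taken before the hypotonic challenge. n = cells examined; mean ± SEM; Student's unpaired t test, P < 0.05 significant.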

[5] = test system: cultured ciliary epithelial cells; conditions: ref Mitchell et al., 1998; cited from earlier work
prostate cancer cells = conditions: ref Sauer et al., 2000; cited from earlier work
[6] = test system: bovine aortic endothelial cells (BAEC); conditions: disruption of the actin cytoskeleton; ref Koyama et al., 2001; cited from earlier work
[7] = test system: VRAC currents in BC3H1 and C2C12 cells; conditions: concentrations up to 100 μM; ref Voets et al., 1997; cited from earlier work
[8] = test system: large conductance anion channel (368 pS); conditions: ref Li et al., 2000; cited from earlier work
[9] = test system: bovine aortic endothelial cells (BAEC); assay: Ca2+ transients induced by exogenously applied ATP, fura-2; assay type: cell-based; conditions: exogenous ATP 1 μM
Outline: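 [Ca2+]i tracked by fura-2 fluorescence using digital fluorescence microscopy at room temperature (20–25°C). Mean ± SEM; Student's unpaired t test, P < 0.05 significant.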

[10] = 10 or 20 mM extracellular ADP, extracellular Cl− 2 mM
[11] = fit to simplified Eq. 2, total nucleotide 1 mM
[12] = representative data, Figs. 4 C (dashed line) and 5 B, Eq. 2
[13] = 20% HTS, 10 min, fluoxetine 1 μM, glibenclamide 100 μM, tamoxifen 10 μM, verapamil 10 μM, P < 0.01
[14] = fit to Eq. 1, extracellular ATP total 1 mM
[15] = representative cell, Fig. 4 C solid line, Eq. 1

For `Nc1ncnc2c1ncn2[C@@H]1O[C@H](COP(=O)(O)OP(=O)(O)O)[C@@H](O)[C@H]1O` [ADP], the “effect on outward component of VRAC current in low Cl− hypotonic solution” value ([1]; 1 mM extracellular ADP, extracellular Cl− 2 mM) was “still inhibited”, the “effect on inward current in low Cl− hypotonic solution” value [1, 10] was “virtually no effect” and the “effect on outward current in low Cl− hypotonic solution” value [1, 10] was “significantly enhanced”. For the same molecule, the membrane leakiness [1] was “did not cause membrane leakiness”, the “r = k12(0)/k10(0)” value [1, 11] was 0.23 ± 0.05 and the “δ, electrical distance of binding site inside the channel” value (“δ, electrical distance” below) [1, 11] was 0.48 ± 0.01. The “r of the fitted curve” value [1, 12] was 0.26, the “δ of the fitted curve” value [1, 12] was 0.40 and the “voltage dependence of VRAC block” value [1] was “less voltage sensitive; also recorded: bell-shaped voltage-dependent inhibition”.
For `Nc1ncnc2c1ncn2[C@@H]1O[C@H](COP(=O)(O)O)[C@@H](O)[C@H]1O` [AMP], the “voltage dependence of VRAC block” value [1] was “weakly voltage-dependent”.
For `CNCCC(Oc1ccc(C(F)(F)F)cc1)c1ccccc1` (centres unmarked) [fluoxetine], the “effect on HTS-induced ATP release” value [2, 13] was “Inhibition”, the “effect on HTS-induced Ca2+ oscillations” value [3] was “abolished” and the “effect on HTS-induced NO production” value [4] was “abolished”.
With `C[C@H]1CCC/C=C/[C@@H]2C[C@H](O)C[C@H]2[C@H](O)/C=C/C(=O)O1` [Brefeldin A, brefeldin A] the “effect on HTS-induced ATP release” value ([2]; pretreated with 3 μg/ml for 2.5 h, HTS 20%) was “did not, however, affect” and the “effect on HTS-induced VRAC currents” value ([1]; pretreated with 3 μg/ml for 2.5 h, HTS 20%, −50 mV and 100 mV) was “did not, however, affect”.
With `COc1ccc(CCN(C)CCCC(C#N)(c2ccc(OC)c(OC)c2)C(C)C)cc1OC` (centres unmarked) [verapamil] the “effect on HTS-induced ATP release” value [2, 13] was “Inhibition”, the “effect on HTS-induced Ca2+ oscillations” value [3] was “abolished” and the “effect on HTS-induced NO production” value [4] was “abolished”.
In the case of `O=C(O)c1cc([N+](=O)[O-])ccc1NCCCc1ccccc1` [NPPB], the “effect on ATP release” value [5] is given as “suppressed” and the “effect on ATP release” value (prostate cancer cells) is given as “suppressed”.
In the case of `C=C1[C@@H](C)[C@H]2[C@H](Cc3ccccc3)NC(=O)[C@]23OC(=O)/C=C/[C@H](O)CCC[C@@H](C)C/C=C/[C@H]3[C@@H]1O` [cytochalasin B], the “effect on HTS-induced ATP release” value [6] is listed as “does not inhibit”.
For `Nc1ccn([C@@H]2O[C@H](COP(=O)(O)OP(=O)(O)OP(=O)(O)O)[C@@H](O)[C@H]2O)c(=O)n1` [CTP], the “r = k12(0)/k10(0)” value [1, 11] was 0.21 ± 0.09, the “δ, electrical distance” value [1, 11] was 0.47 ± 0.02 and the “r of the fitted curve” value [1, 12] was 0.057. The “δ of the fitted curve” value [1, 12] was 0.44 and the “voltage dependence of VRAC block” value [1] was “bell-shaped voltage-dependent inhibition”.
With `Nc1ncnc2c1ncn2[C@@H]1O[C@H](CO)[C@@H](O)[C@H]1O` [adenosine] the “effect on outward component of VRAC current” value [1] was “does not inhibit”.
In the case of `O=c1ccn([C@@H]2O[C@H](COP(=O)(O)OP(=O)(O)OP(=O)(O)O)[C@@H](O)[C@H]2O)c(=O)[nH]1` [UTP], the “r = k12(0)/k10(0)” value [1, 11] is reported as 0.14 ± 0.05, the “δ, electrical distance” value [1, 11] is reported as 0.39 ± 0.04 and the “r of the fitted curve” value [1, 12] is reported as 0.13. For the same molecule, the “δ of the fitted curve” value [1, 12] was 0.42 and the “voltage dependence of VRAC block” value [1] was “bell-shaped voltage-dependent inhibition”.
For `CC/C(=C(\c1ccccc1)c1ccc(OCCN(C)C)cc1)c1ccccc1` [tamoxifen], the “effect on HTS-induced ATP release” value [2, 13] is listed as “Inhibition”, the “effect on VRAC currents” value [7] is listed as “did not significantly inhibit” and the “effect on ATP release” value (prostate cancer cells) is listed as “effective”. The “effect on large conductance anion channel” value [8] was “activates”.
In the case of `Nc1ncnc2c1ncn2[C@@H]1O[C@H](COP(=O)(O)OP(=O)(O)OP(=O)(O)O)[C@@H](O)[C@H]1O` [ATP], the “activation of a VRAC-like current in isotonic solutions” value ([1]; exogenous ATP, isotonic solution) is reported as “did not activate”, the membrane leakiness [1] is reported as “induced membrane leakiness” and the “membrane potential of maximum inhibition of outward VRAC current” value ([1]; extracellular ATP total 1 mM, free 0.15 mM) is reported as 30–40 mV. The “r = k12(0)/k10(0)” value [1, 14] was 0.38 ± 0.08, the “δ, electrical distance” value [1, 14] was 0.41 and 0.41 ± 0.03 and the “r = k12(0)/k10(0)” value [1, 11] was 0.42 ± 0.16. The “δ, electrical distance” value [1, 11] was 0.42 ± 0.02, the “r of the fitted curve” value [1, 15] was 0.29 and the “δ of the fitted curve” value [1, 15] was 0.42. For the same molecule, the “r of the fitted curve” value [1, 12] was 0.22, the “δ of the fitted curve” value [1, 12] was 0.43 and the “voltage dependence of VRAC block” value [1] was “marked voltage dependency”. For the same molecule, the “effect on outward component of VRAC current” value [1] was “inhibited”.
With `COc1ccc(Cl)cc1C(=O)NCCc1ccc(S(=O)(=O)NC(=O)NC2CCCCC2)cc1` [glibenclamide] the “effect on HTS-induced ATP release” value [2, 13] was “Inhibition”, the “effect on HTS-induced Ca2+ oscillations” value [3] was “abolished” and the “effect on Ca2+ transients induced by exogenously applied ATP” value [9] was “did not affect”. For the same molecule, the “effect on ADP-induced outward current” value ([1]; 100 μM, low Cl− hypotonic solution, unpublished data) was “suppressed” and the “effect on HTS-induced NO production” value [4] was “abolished”.
In the case of `Nc1nc2c(ncn2[C@@H]2O[C@H](COP(=O)(O)OP(=O)(O)OP(=O)(O)O)[C@@H](O)[C@H]2O)c(=O)[nH]1` [GTP], the “r = k12(0)/k10(0)” value [1, 11] is reported as 0.70 ± 0.30, the “δ, electrical distance” value [1, 11] is reported as 0.41 ± 0.06 and the “r of the fitted curve” value [1, 12] is reported as 0.24. For the same molecule, the “δ of the fitted curve” value [1, 12] was 0.44 and the “voltage dependence of VRAC block” value [1] was “bell-shaped voltage-dependent inhibition”.
